Data reported in PMC8599380 (European Journal of Drug Metabolism and Pharmacokinetics, 2021).
Where two headings read alike, the source gives them in different places.

Assays:
[1] = Population pharmacokinetic model; type: in vivo, human
Outline: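 Patients dosed orally three or four times weekly; 28-day cycles of 3 weeks dosing then 7 days off. Plasma sampled pre-dose to 24 h on day 1, 5 and/or 19 (882 concentrations). FOCE-I estimation; lag-time and transit absorption models tested; exponential IIV; additive residual error on log data. Median-normalized power covariate models; forward P<0.05, backward P 0.01; bootstrap evaluation.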

[2] = cited from earlier work
[3] = test system: patients with hematologic and solid tumor malignancies; settings: cited from earlier work
[4] = mouse plasma; cited from earlier work
[5] = cited from earlier work; remark: listed apart in the source
[6] = oral flat dose, preliminary phase 1 data

CC(C)[C@H](C(=O)Nc1ccc(C(=O)NO)cc1)c1ccccc1 [REC-2282]
variability in dose-normalized AUC ([1]; 55 patients, 20 mg to 80 mg): 24.1% | variability in dose-normalized Cmax ([1]; 55 patients, 20 mg to 80 mg): 29.6% | dose proportionality of pharmacokinetics ([1]; flat doses 20 mg to 80 mg): dose-proportional | oral bioavailability ([2]; mice, preclinical, ref unpublished data): 26% | dose recovered in urine ([2]; mouse urine): 1.4% | clinical response ([3]; 27 patients enrolled): minimal response to progressive disease | most common adverse event ([3]; 27 patients enrolled): dose-dependent cytopenias | observed dose-limiting toxicities [3]: grade 4 thrombocytopenia, febrile neutropenia and grade 3 neutropenia with infection and grade 4 psychosis | coefficient of variation (CV) in apparent oral clearance among dose levels [3, 6]: 36 to 76% | coefficient of variation (CV) in peak concentrations among dose levels [3, 6]: 24–66% | median progression-free survival ([3]; patients with NF2 and meningiomas): 9.1 months | median progression-free survival ([3]; solid tumors): 3.6 months | bound to plasma proteins [4]: 96% | dose recovered in urine ([5]; rat urine): 5% | oral bioavailability ([5]; rats, preclinical, ref unpublished data): 100%
